Results collected from several papers.
Lines come from different studies, so protocols differ.
Target: Discoidin domain-containing receptor 2 (DDR2, Homo sapiens, UniProt Q16832)
Sequence (Q16832 22-855, as in one of the studies): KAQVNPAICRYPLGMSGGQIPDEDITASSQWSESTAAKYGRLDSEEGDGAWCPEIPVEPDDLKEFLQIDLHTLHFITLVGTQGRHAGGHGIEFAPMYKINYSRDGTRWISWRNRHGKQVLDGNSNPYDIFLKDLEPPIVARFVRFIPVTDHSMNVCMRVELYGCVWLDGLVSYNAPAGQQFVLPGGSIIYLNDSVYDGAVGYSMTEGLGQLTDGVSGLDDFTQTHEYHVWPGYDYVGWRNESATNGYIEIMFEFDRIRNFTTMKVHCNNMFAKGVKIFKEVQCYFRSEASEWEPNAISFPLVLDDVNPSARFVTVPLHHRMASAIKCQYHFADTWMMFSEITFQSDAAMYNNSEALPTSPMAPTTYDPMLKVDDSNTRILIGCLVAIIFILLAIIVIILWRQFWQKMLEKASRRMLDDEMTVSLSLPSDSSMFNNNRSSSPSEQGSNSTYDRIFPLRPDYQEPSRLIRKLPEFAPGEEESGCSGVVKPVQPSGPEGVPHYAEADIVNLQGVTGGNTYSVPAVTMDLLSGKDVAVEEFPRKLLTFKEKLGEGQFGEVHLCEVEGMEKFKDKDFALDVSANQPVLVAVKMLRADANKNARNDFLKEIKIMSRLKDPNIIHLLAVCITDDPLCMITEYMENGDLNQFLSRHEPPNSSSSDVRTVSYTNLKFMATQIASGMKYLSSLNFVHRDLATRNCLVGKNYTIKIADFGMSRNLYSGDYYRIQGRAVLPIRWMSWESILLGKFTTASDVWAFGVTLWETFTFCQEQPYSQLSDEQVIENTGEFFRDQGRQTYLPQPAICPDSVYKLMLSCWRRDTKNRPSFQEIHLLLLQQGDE

Structure (SMILES) | read-out | technique | tested at | remaining binding
CS(=O)(=O)NCC[C@H](NC(=O)c1cncc2c1cnn2-c1ccc(F)cc1)c1ccnc(S(C)(=O)=O)c1 | cell-free assay | competition with immobilised ligand | 1 µM | 100%
O=C(c1ccc(Nc2nccc(-c3cc4ccccc4s3)n2)cc1)N1CCC(N2CCCC2)CC1 | binding | competition with immobilised ligand | 1 µM | 20%
F[C@@H]1CCN(c2nccc(-c3cnn4ncccc34)n2)C1 | binding | – | 1 µM | 91%
COc1cnc(Nc2cccc(S(N)(=O)=O)c2)nc1N1CCN(c2ccccc2)C(=O)C1 | binding | competition with immobilised ligand | 1 µM | 100%
CN(C)c1nccc(-c2cnc3ncccn23)n1 | binding | – | 1 µM | 84%
CCCOc1ccc([C@H]2[C@H](C(=O)O)[C@@H](c3ccc4c(c3)OCO4)CN2CC(=O)Nc2c(CC)cccc2CC)cc1 | cell-free assay | competition with immobilised ligand | 1 µM | 71%
FC(F)(F)Oc1cccc(-c2cnc3ccc(-c4ccncc4)nn23)c1 | cell-free assay | competition with immobilised ligand | 5 µM | 55%
O=c1nc(-c2ccccn2)sc2ccccc12 | cell-free assay | competition with immobilised ligand | 1 µM | 100%
c1cnn2ncc(-c3ccnc(N4CCC45COC5)n3)c2c1 | binding | – | 1 µM | 83%
O=C(NCCCN1CCOCC1)c1ccc(Nc2ncc(Cl)c(-c3ccc(Cl)s3)n2)cc1 | binding | competition with immobilised ligand | 1 µM | 61%
Cn1nc(C(F)(F)F)cc1-c1cnc(N2CCc3cc(S(=O)(=O)Nc4c(F)cc(Cl)cc4F)cc(N4CCCC4=O)c32)nc1 | cell-free assay | competition with immobilised ligand | 1 µM | 80%
C=CC(=O)N1CCC(C(=O)NCC(=O)N2CCN(c3nc(-c4cnc(N)nc4C(F)F)nc(N4CCOCC4)n3)CC2)CC1 | binding | competition with immobilised ligand | 1 µM | 83%
O=C(Nc1c[nH]nc1C(=O)NC1CCNCC1)c1cc(F)cc(F)c1 | binding | competition with immobilised ligand | 1 µM | 94%
Cc1cnc(Nc2ccc(C(=O)N3CCC(N4CCCC4)CC3)cc2)nc1-c1cc2ccccc2s1 | binding | competition with immobilised ligand | 1 µM | 8%
COc1ccnn2ncc(-c3ccnc(N(C)C)n3)c12 | binding | – | 1 µM | 67%
O=C(N[C@H]1CCCCC/C=C\C2C[C@@]2(C(=O)O)NC(=O)[C@@H]2C[C@@H](Oc3ccncc3)CN2C1=O)OC1CCCC1 (some centres unmarked) | cell-free assay | competition with immobilised ligand | 1 µM | 100%
CC1CCCN1c1nccc(-c2cnn3ncccc23)n1 (centres unmarked) | binding | – | 1 µM | 100%
COc1cnc(Nc2cccc(S(N)(=O)=O)c2)nc1N1CCN(c2ccccc2)CC1 | binding | competition with immobilised ligand | 1 µM | 66%
CC(C)(O)c1cncc(-c2nc3ccc(F)cc3n2C2CC2)c1 | cell-free assay | competition with immobilised ligand | 1 µM | 100%
Cc1cnn2ncc(-c3ccnc(N(C)C)n3)c2c1 | binding | – | 1 µM | 69%
